Data set [1] can be described thus: Selectivity index, ratio of IC50 for African green monkey Vero cells to MIC=<90 for Mycobacterium tuberculosis. Type of data set: toxicity. The settings on record: read-out: Selectivity Index.
Data set [2] can be described thus: Selectivity index, ratio of IC50 for African green monkey Vero cells to MIC for Mycobacterium abscessus CIP104536. Type of data set: toxicity. The settings on record: read-out: Selectivity Index.
Data set [3] deals with Mycobacteroides abscessus. Description: Antibacterial activity against CF patient derived Mycobacterium abscessus subsp. abscessus isolate 2524 rough variant after 3 to 5 days by two fold serial dilution method. In kind it is functional. Put shortly:
(§1)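 Broth microdilution in cation-adjusted Mueller−Hinton broth per CLSI; inoculum 5 × 10^6 CFU/mL of exponential-phase bacteria; two-fold serial dilutions, solvent-only wells as control; 30 °C for 3−5 days; MIC read visually and confirmed by absorbance at 560 nm; triplicate on three independent occasions.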

For data set [4], the system named is Mycobacteroides abscessus. Description: Antibacterial activity against CF patient derived Mycobacterium abscessus subsp. abscessus isolate 1298 smooth variant after 3 to 5 days by two fold serial dilution method. In kind it is functional. Put shortly:
as §1

Data set [5] deals with Mycobacteroides abscessus. Description: Antibacterial activity against CF patient derived Mycobacterium abscessus subsp. massiliense isolate 111 smooth variant after 3 to 5 days by two fold serial dilution method. In kind it is functional. Put shortly: as §1
Data set [6] concerns Mycobacteroides abscessus. Description: Antibacterial activity against CF patient derived Mycobacterium abscessus subsp. massiliense isolate 140 smooth variant after 3 to 5 days by two fold serial dilution method. Type of data set: functional. Put shortly:
as §1

Data set [7] in a line: Antibacterial activity against non CF patient derived Mycobacterium abscessus subsp. bolletii isolate 19 rough variant after 3 to 5 days by two fold serial dilution method. The settings on record: Mycobacteroides abscessus. Type of data set: functional. In outline: as §1
Data set [8] has as its system Mycobacteroides abscessus. The data set is described as follows: Antibacterial activity against Mycobacterium abscessus CIP104536 smooth variant infected in PMA activated THP-1 macrophages assessed as reduction in viable colony forming unit at 3 ug/ml measured upto 4 days post treatment. In kind it is functional. Put shortly:
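THP-1 cells in RPMI with 10% FBS, differentiated with 20 ng/mL PMA for 48 h at 37 °C; infected at MOI 1:2 for 2 h under 5% CO2; washed, 200 μg/mL amikacin for 1 h, washed; drug medium renewed daily; lysed in 1% Triton X100 at 0, 48, 96 h and plated for CFU; triplicates, two independent experiments.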

Data set [9] deals with Mycobacteroides abscessus. The data set is described as follows: Antibacterial activity against Mycobacterium abscessus CIP_PIPD1 harboring MAB_4508 g925c/A309P mutant after 3 to 5 days by two fold serial dilution method. In kind it is functional. In outline:
as §1

The test system of data set [10] is Mycobacteroides abscessus. Description: Antibacterial activity against Mycobacterium abscessus CIP104536 smooth variant harboring pMV261 MAB_4508_A309P mutant at 0.5 to 1 ug/ml after 3 days. In kind it is functional. Put shortly: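 M. abscessus overexpressing wild-type or A309P MAB_4508 from pMV261 plated on 7H10 agar with 10% OADC containing drug; plates incubated at 30 °C for 3 days before growth inspection.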

The test system of data set [11] is Mycobacteroides abscessus. Description: Effect on de novo mycolic acid biosynthesis in Mycobacterium abscessus CIP104536 smooth variant at 6.2 ug/ml preincubated for 1 hr followed by [14C]acetic acid addition measured after 2 hrs by TLC based autoradiography analysis. Type of data set: functional. In outline:
(§2)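 Exponential cultures in 7H9 with OADC exposed to increasing drug concentrations for 1 h at 37 °C with agitation, then labelled with 1 μCi/mL [14C]acetate (56 mCi/mmol) for 2 h; apolar lipids (TMM, TDM) run on TLC in chloroform/methanol/water 40:8:1; MAME and arabinogalactan-bound mycolates in petroleum ether/acetone 95:5; autoradiography.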

Data set [12] concerns Mycobacteroides abscessus. The data set is described as follows: Inhibition of MmpL3 in Mycobacterium abscessus CIP104536 smooth variant assessed as reduction in trehalose dimycolate synthesis up to 6.2 ug/ml preincubated for 1 hr followed by [14C]acetic acid addition measured after 2 hrs by TLC based autoradiography analysis. Put shortly:
as §2

Data set [13] has as its target T1, Cytochrome P450 1A2 (Homo sapiens, UniProt P05177).
T1 sequence (P05177 whole entry): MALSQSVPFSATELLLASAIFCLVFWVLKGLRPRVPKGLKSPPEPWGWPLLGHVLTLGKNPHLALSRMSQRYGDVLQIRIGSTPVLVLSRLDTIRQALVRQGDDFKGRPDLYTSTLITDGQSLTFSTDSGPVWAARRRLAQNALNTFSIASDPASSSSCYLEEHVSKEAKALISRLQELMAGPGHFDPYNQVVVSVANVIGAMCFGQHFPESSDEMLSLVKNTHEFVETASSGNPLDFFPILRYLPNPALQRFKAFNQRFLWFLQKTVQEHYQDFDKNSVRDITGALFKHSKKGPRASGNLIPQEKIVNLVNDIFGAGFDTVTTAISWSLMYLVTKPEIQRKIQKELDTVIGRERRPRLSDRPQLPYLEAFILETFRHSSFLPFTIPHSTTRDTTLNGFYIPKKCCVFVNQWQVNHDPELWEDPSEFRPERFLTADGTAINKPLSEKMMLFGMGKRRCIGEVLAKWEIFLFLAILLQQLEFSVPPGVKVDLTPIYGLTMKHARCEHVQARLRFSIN
Description: Inhibition of CYP1A2 in human liver microsomes preincubated for 5 mins followed by NADPH addition measured after 10 mins by LC-MS/MS analysis. In kind it is ADME.

Data set [14] concerns Mycobacterium tuberculosis. Description: Inhibition of C-terminal His-tagged Mycobacterium tuberculosis Ag85C expressed in Escherichia coli C41 (DE3) at 2.5 to 50 uM after 1 hr by resorufin butyrate-based fluorescence assay. In outline: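 Purified Ag85C mycolyltransferase activity measured with the fluorescent probe resorufin butyrate; compounds tested at 2.5 to 50 μM.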

In data set [15] the target is T2, Cytochrome P450 2C8 (Homo sapiens, UniProt P10632).
T2 sequence (P10632 whole entry): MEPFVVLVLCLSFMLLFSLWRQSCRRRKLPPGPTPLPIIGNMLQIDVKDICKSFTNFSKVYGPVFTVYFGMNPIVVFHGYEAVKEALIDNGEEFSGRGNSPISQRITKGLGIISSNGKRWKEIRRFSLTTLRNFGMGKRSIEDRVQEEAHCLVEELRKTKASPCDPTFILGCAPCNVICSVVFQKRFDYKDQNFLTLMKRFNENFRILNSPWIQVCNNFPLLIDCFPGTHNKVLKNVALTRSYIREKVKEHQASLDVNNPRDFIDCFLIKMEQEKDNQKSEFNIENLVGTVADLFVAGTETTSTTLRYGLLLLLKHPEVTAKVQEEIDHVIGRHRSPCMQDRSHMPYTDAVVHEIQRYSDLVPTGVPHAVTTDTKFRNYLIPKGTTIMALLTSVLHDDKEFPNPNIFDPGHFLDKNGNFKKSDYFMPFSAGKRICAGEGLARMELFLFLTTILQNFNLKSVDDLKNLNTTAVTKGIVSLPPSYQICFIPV
The data set is described as follows: Inhibition of CYP2C8 in human liver microsomes preincubated for 5 mins followed by NADPH addition measured after 10 mins by LC-MS/MS analysis. In kind it is ADME. On the technique in general: Liver microsomes are a subcellular fraction often used to study metabolism.

In data set [16] the target is Cytochrome P450 2C19 (Homo sapiens, UniProt P33261). The data set is described as follows: Inhibition of CYP2C19 in human liver microsomes preincubated for 5 mins followed by NADPH addition measured after 40 mins by LC-MS/MS analysis. Type of data set: ADME.
For data set [17], the target named is T3, CYP2C8 (Homo sapiens, UniProt P10632).
T3 sequence (P10632 whole entry): T2 sequence (P10632 whole entry)
The data set is described as follows: Inhibition of CYP2C8 in human liver microsomes preincubated for 5 mins followed by NADPH addition at 10 uM measured after 10 mins by LC-MS/MS analysis relative to control. Type of data set: ADME.

Data set [18] deals with CYP2C9 (Homo sapiens, UniProt P11712). The data set is described as follows: Inhibition of CYP2C9 in human liver microsomes preincubated for 5 mins followed by NADPH addition at 10 uM measured after 10 mins by LC-MS/MS analysis relative to control. In kind it is ADME.

≈ marks a conversion by molar mass, not a printed value. Calls of active or inactive are those of the source. No cut-off for these calls is given here.

Chain of Cytochrome P450 2C19 (P33261 whole entry): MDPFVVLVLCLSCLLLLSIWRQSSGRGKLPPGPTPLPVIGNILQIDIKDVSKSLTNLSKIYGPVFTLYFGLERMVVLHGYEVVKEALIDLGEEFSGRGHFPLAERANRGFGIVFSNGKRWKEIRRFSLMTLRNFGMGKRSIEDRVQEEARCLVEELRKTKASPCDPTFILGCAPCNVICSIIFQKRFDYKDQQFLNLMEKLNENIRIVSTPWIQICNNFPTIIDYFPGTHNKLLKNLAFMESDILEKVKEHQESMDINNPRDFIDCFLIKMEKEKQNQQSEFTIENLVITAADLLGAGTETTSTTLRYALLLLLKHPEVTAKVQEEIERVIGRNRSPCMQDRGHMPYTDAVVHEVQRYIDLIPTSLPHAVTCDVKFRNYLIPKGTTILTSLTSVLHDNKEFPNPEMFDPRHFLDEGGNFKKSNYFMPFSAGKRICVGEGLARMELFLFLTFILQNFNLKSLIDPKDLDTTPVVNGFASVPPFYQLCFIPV
Chain of CYP2C9 (P11712 whole entry): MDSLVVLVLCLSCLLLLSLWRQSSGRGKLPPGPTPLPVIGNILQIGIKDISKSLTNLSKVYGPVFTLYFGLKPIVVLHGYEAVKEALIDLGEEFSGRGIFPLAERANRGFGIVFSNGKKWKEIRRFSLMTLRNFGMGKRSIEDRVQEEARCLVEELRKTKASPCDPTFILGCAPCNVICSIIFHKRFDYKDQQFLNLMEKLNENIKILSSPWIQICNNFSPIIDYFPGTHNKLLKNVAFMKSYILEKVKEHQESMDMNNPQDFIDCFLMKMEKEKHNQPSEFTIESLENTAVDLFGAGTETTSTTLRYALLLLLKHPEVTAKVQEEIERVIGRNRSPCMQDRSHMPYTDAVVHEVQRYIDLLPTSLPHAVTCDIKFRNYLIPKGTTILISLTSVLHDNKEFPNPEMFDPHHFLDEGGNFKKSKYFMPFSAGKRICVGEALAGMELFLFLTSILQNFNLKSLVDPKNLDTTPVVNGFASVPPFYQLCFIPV

In general, MIC refers to the lowest concentration found to suppress growth. By inhibition is commonly meant the drop in the measured response relative to a control, in per cent. By IC50 is commonly meant the concentration that inhibits the measured activity by half. For `O=C(NC1CCCCCC1)c1cc2c(Cl)cc(Cl)cc2[nH]1`, the results for the selectivity ratio in data set [1] and in [2] were 2050 to 4100 and 64 to 128, respectively. For the same compound, the minimal inhibitory concentration (MIC) was found to be 0.125 µg/mL (≈ 0.384 µM) in [3]; 0.125 µg/mL (≈ 0.384 µM) in [4]; 0.125 µg/mL (≈ 0.384 µM) in data set [5]; 0.125 µg/mL (≈ 0.384 µM) in data set [6]; 0.125 µg/mL (≈ 0.384 µM) in [7]; 32 µg/mL (≈ 98.4 µM) in [9]. The result in data set [8] was Active. The outcome in data set [10] and in data set [11] was inactive. For the same compound, the inhibition result in data set [12] is “Active”. The half-maximal inhibitory concentration (IC50) in data set [13], in data set [15] and in data set [16] was at most 20 µM throughout. For the same compound, the inhibition entry in data set [14] is “inactive”. Besides, the inhibition at 10 min, 10 µM came out at 20% in data set [17] and 6% in [18].

For the origin of these results see ChEMBL document CHEMBL4014347, “Targeting Mycolic Acid Transport by Indole-2-carboxamides for the Treatment of Mycobacterium abscessus Infections” (J Med Chem, 2017).
